Experimental data as given in PubChem BioAssay AID439 (The Scripps Research Institute Molecular Screening Center, 2006).
The source made the active and inactive calls.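 Rule for the calls: active = compounds with EC50 at or below 10 micromolar; inactive = EC50 above 10 micromolar.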

Target: Sphingosine 1-phosphate receptor 3 (Homo sapiens) (UniProt Q99500)
Assay: S1P3 receptor activation, EC50 – cell-based, NFAT-BLA reporter, dose response (AID 439)
Details: S1P3 NFAT-beta-lactamase reporter cells, FRET ratio
Procedure, shortened: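 Test system: CHO cells stably expressing human S1P3, G-alpha-16, NFAT-beta-lactamase reporter | Compound: 10 concentrations, threefold steps | Incubation: 4 h compound exposure at 37 °C | Detection: BLA FRET emission ratio, 460 and 535 nm | Evaluation: EC50 from four-parameter fit, activity relative to 1 µM S1P | Controls: 1 µM S1P as 100% activation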

Sphingosine 1-phosphate receptor 3 (Homo sapiens), sequence (Q99500 whole entry, looked up): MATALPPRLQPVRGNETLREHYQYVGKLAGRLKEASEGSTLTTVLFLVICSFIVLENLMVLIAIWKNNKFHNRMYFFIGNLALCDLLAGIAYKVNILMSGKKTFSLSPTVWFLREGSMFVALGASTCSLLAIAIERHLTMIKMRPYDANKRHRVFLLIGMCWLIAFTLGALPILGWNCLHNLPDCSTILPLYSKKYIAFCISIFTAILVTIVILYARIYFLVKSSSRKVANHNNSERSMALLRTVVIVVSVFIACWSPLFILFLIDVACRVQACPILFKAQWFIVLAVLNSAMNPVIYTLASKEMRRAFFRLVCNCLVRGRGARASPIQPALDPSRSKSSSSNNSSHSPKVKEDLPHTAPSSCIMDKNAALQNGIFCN

EC50: inactive
SMILES: CCOC(=O)C1=C(N)OC2=C(C(=O)CCC2)C1c1ccccc1OCC (stereo unspecified)
